Converted amounts (≈) assume the structure as drawn. The source made the active and inactive calls.
Tests used:
[1] = target: Sigma non-opioid intracellular receptor 1 (Homo sapiens, UniProt Q99720); assay: Displacement of [3H]-(+)-pentazocine from recombinant human sigma1 receptor expressed in HEK293 cell membranes after 120 mins by microbeta scintillation counting method
[2] = species on record: Cavia porcellus; assay: Displacement of [3H]-DTG from sigma2 receptor in guinea pig brain membranes at 1 uM after 120 mins in presence of sigma1 […] (+)-SKF10047 by microbeta scintillation counting method relative to control; assay type: cell membranes; settings: Membrane
Summary of the method: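 σ2R binding in guinea pig brain membranes with [³H]-di-o-tolylguanidine as radioligand. Compound tested at 1 μM as % inhibition. Mean of two determinations.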

[3] = Stability of the compound assessed as drug degradation at pH 2; assay type: physicochemical; settings: buffer
Summary of the method: (§1)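 Chemical stability measured by LC/MS. A 10 mM DMSO stock of compound was diluted into phosphate buffer pH 7.4 or 0.01 M HCl pH 2.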

[4] = Stability of the compound assessed as drug degradation at pH 7.4; assay type: physicochemical; settings: buffer; summary of the method: as §1
[5] = Thermodynamic solubility of the compound in pH 2 phosphate buffer; assay type: physicochemical; settings: read-out: Therm_solubility
[6] = test system: Mus musculus; assay: Antinociceptive activity in capsaicin-induced nociception pain CD-1 mouse model assessed as increase in paw withdrawal latency at 80 mg/kg, po pretreated for 30 mins followed by capsaicin challenge measured after 15 mins by von frey filament assay relative to control; assay type: functional
Summary of the method: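 Capsaicin test in mice, drug given orally at 80 mg/kg. Mechanical hypersensitivity was read as paw withdrawal latency to upward pressure by von Frey filament. Result is % reduction in drug-treated vs vehicle animals.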

[7] = target: CYP2D6 (Homo sapiens, UniProt P10635); assay: Inhibition of recombinant human CYP2D6 at 1 uM relative to control; assay type: ADME
[8] = target: CYP2C9 (Homo sapiens, UniProt P11712); assay: Inhibition of recombinant human CYP2C9 at 1 uM relative to control; assay type: ADME
[9] = test system: Mus musculus; assay: Analgesic activity in formalin-induced nociception CD-1 mouse model assessed as reduction in time spent in licking or biting formalin injected hind paw at 40 mg/kg, ip pretreated for 30 mins followed by formalin stimulation measured up to 5 mins; assay type: functional, organism-based
[10] = Displacement of [3H]-DTG from sigma2 receptor in guinea pig brain membranes after 120 mins in presence of sigma1 […] (+)-SKF10047 by microbeta scintillation counting method; assay type: cell membranes, Cavia porcellus, Membrane
[11] = test system: Mus musculus; assay: Analgesic activity in formalin-induced nociception CD-1 mouse model assessed as reduction in time spent in licking or biting formalin injected hind paw at 80 mg/kg, po pretreated for 30 mins followed by formalin stimulation measured up to 5 mins; assay type: functional, organism-based
[12] = test system: HepG2; assay: Cytotoxicity against human HepG2 cells up to 100 uM by MTT assay; assay type: cell-based
Summary of the method: (§2)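 HepG2 cells exposed to compound up to 100 μM. Cytotoxicity read by MTT and by Neutral Red uptake.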

[13] = test system: Mus musculus; assay: Antinociceptive activity in partial sciatic nerve ligation CD-1 mouse model of neuropathic pain assessed as reduction in mechanical hypersensitivity at 80 mg/kg, po administered 8 days post partial sciatic nerve injury measured after 30 mins by von frey filament assay relative to control; assay type: functional; set-up: scale not given: the % may be the effect or the level left
Summary of the method: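 Mice with partial sciatic nerve ligation, drug given orally at 80 mg/kg. Pressure threshold (g) for paw withdrawal to von Frey filament was measured after dosing. It was compared with vehicle response 8 days post-surgery and with pre-ligation baseline to give % reduction of hypersensitivity.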

[14] = Intrinsic clearance in human liver microsomes assessed as per mg protein at 1 uM after 1 hr in presence of NADPH-generating system by UPLC-MS/MS analysis; assay type: ADME, microsome; settings: read-out: CLH
[15] = Thermodynamic solubility of the compound in pH 7.4 phosphate buffer; assay type: physicochemical; settings: read-out: Therm_solubility
[16] = test system: Salmonella typhimurium; assay: Genotoxicity in Salmonella typhimurium TA1535 harboring pSK1002 by […]; assay type: toxicity, organism-based; settings: salmonella enterica subsp. enterica serovar typhimurium
[17] = target: CYP3A4 (Homo sapiens, UniProt P08684); assay: Inhibition of recombinant human CYP3A4 at 1 uM relative to control; assay type: ADME
[18] = test system: Mus musculus; assay: Analgesic activity in formalin-induced nociception CD-1 mouse model assessed as reduction in time spent in licking or biting formalin injected hind paw at 40 mg/kg, ip pretreated for 30 mins followed by formalin stimulation measured after 15 to 30 mins relative to control; assay type: functional; set-up: scale not given: the % may be the effect or the level left
Summary of the method: (§3)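 Mice received drug i.p. (40 mg/kg) or p.o. (80 mg/kg), and formalin was injected intraplantar. Paw licking-biting time in phase II (delayed phase) was scored. Result is % antinociception in treated animals vs vehicle.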

[19] = test system: HepG2; assay: Cytotoxicity against human HepG2 cells up to 100 uM by neutral red uptake assay; assay type: cell-based; summary of the method: as §2
[20] = target: T1, CYP1A2 (Homo sapiens, UniProt P05177); assay: Inhibition of recombinant human CYP1A2 at 1 uM relative to control; assay type: ADME
T1 sequence (P05177 whole entry): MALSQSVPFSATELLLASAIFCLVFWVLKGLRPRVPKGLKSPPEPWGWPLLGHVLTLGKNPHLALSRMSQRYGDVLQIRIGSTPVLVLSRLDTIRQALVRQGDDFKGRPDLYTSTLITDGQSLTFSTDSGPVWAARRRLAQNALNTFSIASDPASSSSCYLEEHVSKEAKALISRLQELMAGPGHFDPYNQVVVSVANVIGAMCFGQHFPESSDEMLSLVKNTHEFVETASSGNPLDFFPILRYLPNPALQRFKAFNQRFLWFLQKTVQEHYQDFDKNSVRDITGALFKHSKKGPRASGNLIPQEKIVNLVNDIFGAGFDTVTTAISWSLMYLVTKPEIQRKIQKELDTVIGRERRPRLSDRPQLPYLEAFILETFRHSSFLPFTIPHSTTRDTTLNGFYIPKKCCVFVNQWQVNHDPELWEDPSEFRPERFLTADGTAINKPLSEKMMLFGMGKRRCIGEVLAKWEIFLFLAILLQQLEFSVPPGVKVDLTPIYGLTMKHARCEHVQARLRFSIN

[21] = target: CYP2C19 (Homo sapiens, UniProt P33261); assay: Inhibition of recombinant human CYP2C19 at 1 uM relative to control; assay type: ADME
[22] = test system: Mus musculus; assay: Analgesic activity in formalin-induced nociception CD-1 mouse model assessed as reduction in time spent in licking or biting formalin injected hind paw at 80 mg/kg, po pretreated for 30 mins followed by formalin stimulation measured after 15 to 30 mins relative to control; assay type: functional; set-up: scale not given: the % may be the effect or the level left; summary of the method: as §3
[23] = Apparent permeability in human Caco2 cells; assay type: ADME, cell-based; settings: Caco-2

Sigma non-opioid intracellular receptor 1, sequence (Q99720 whole entry): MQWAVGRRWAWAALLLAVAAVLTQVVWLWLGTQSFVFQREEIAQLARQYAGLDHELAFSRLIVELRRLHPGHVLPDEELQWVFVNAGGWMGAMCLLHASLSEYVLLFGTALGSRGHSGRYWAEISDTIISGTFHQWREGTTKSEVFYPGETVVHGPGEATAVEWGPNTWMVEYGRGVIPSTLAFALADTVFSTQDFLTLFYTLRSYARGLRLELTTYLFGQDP
CYP2C19, sequence (P33261 whole entry): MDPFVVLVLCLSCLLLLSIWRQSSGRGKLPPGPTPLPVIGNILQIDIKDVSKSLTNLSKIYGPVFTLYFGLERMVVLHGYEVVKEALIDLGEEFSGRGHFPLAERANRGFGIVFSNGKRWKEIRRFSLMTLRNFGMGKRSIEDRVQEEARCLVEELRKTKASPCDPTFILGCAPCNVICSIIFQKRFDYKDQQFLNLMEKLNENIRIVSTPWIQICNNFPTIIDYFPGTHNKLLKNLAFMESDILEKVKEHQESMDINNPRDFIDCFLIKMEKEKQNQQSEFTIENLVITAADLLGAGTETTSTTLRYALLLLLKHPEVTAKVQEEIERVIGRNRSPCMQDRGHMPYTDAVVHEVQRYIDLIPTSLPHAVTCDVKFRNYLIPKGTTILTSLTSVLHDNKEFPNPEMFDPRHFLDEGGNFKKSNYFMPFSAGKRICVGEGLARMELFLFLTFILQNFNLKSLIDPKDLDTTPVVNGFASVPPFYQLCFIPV
CYP3A4, sequence (P08684 whole entry): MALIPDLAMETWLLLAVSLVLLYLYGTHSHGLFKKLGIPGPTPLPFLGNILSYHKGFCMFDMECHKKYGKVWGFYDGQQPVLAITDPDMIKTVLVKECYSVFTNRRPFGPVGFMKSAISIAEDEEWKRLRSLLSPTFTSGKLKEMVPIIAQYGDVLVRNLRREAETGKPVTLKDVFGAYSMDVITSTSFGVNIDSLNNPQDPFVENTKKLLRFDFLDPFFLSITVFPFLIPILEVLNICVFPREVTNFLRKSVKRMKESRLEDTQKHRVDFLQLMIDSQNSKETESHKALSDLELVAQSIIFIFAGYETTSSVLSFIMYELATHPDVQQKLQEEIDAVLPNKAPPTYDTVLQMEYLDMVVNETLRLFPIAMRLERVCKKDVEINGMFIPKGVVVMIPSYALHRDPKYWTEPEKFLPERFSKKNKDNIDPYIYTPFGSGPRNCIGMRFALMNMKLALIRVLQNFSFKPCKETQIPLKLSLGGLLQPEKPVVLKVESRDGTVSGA
CYP2C9, sequence (P11712 whole entry): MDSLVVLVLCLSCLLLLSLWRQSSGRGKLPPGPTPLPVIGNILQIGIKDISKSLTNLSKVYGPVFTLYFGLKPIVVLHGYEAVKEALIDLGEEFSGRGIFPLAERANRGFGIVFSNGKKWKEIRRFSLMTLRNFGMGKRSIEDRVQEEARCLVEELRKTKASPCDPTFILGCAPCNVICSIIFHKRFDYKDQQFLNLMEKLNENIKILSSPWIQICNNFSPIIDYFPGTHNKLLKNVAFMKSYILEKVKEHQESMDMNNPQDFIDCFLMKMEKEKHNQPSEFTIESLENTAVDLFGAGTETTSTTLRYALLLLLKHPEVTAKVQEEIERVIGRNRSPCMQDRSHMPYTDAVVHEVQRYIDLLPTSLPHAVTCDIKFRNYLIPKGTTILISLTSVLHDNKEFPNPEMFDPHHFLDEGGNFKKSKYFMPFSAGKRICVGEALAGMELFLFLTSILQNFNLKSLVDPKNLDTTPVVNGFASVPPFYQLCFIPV
CYP2D6, sequence (P10635 whole entry): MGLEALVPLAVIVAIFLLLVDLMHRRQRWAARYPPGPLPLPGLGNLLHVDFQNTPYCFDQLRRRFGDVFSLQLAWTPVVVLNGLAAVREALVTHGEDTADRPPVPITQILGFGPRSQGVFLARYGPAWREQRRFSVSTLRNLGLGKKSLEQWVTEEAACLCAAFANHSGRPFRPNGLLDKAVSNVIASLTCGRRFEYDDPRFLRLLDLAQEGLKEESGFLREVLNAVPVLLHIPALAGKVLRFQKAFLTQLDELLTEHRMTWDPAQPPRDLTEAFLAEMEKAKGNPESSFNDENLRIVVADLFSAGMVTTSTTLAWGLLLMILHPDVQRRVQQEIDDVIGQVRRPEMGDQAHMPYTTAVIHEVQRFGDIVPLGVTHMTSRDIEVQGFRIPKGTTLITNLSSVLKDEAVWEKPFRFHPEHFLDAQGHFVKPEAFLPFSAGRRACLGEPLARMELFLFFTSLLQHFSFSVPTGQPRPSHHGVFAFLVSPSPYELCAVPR

| SMILES | Ki [1] | inhibition [2] | Stability [3] | Stability [4] | further results |
| --- | --- | --- | --- | --- | --- |
| CCOc1ccccc1-c1ncnc2c1cnn2CCN1CCCCC1 | 300 nM | 81% | – | – | – |
| c1ccc(C2CCN(c3ncnc4c3cnn4CCN3CCCCC3)C2)cc1 (stereo not given) | 294 nM | 71% | – | – | – |
| Cc1noc(C)c1-c1ncnc2c1cnn2CCN1CCCCC1 | 72 nM | – | Stable | Stable | – |
| Cn1cnc(-c2ncnc3c2cnn3CCN2CCCCC2)c1 | 11800 nM | – | – | – | – |
| Cc1cncc(-c2ncnc3c2cnn3CCN2CCCCC2)c1 | 447 nM | – | – | – | – |
| COc1cc(F)ccc1-c1ncnc2c1cnn2CCN1CCCCC1 | 39 nM | 87% | Stable | Stable | – |
| Fc1ccc(-c2ncnc3c2cnn3CCN2CCCCC2)c(F)c1 | 93 nM | 83% | Stable | Stable | – |
| c1cn(-c2ncnc3c2cnn3CCN2CCCCC2)cn1 | 13800 nM | – | – | – | – |
| O=C1CCCN1c1ncnc2c1cnn2CCN1CCCCC1 | 6190 nM | – | – | – | – |
| c1ccc(-c2ncnc3c2cnn3CCN2CCCCC2)cc1 | 100 nM | 69% | – | – | – |
| COc1ccc(-c2ncnc3c2cnn3CCN2CCCCC2)cn1 | 38300 nM | – | – | – | – |
| Cn1cncc1-c1ncnc2c1cnn2CCN1CCCCC1 | 715 nM | – | – | – | – |
| Cc1ccc(Cl)c(-c2ncnc3c2cnn3CCN2CCCCC2)c1 | 31 nM | 95% | Stable | Stable | – |
| Cn1cccc1-c1ncnc2c1cnn2CCN1CCCCC1 | 31 nM | – | Stable | Stable | – |
| c1csc(-c2ncnc3c2cnn3CCN2CCCCC2)n1 | 1830 nM | – | – | – | – |
| Fc1ccc(-c2ncnc3c2cnn3CCN2CCCCC2)cc1 | 95 nM | 75% | Stable | Stable | – |
| Cc1cccc(-c2ncnc3c2cnn3CCN2CCCCC2)c1 | 82 nM | 82% | Stable | Stable | – |
| Cc1cc(F)ccc1-c1ncnc2c1cnn2CCN1CCCCC1 | 48 nM | 86% | Stable | Stable | – |
| Clc1ccc(-c2ncnc3c2cnn3CCN2CCCCC2)s1 | 35 nM | – | Stable | Stable | – |
| Clc1ccccc1-c1ncnc2c1cnn2CCN1CCCCC1 | 76 nM | 92% | Stable | Stable | – |
| Cn1cc(-c2ncnc3c2cnn3CCN2CCCCC2)cn1 | 9460 nM | – | – | – | – |
| Fc1cc(Cl)ccc1-c1ncnc2c1cnn2CCN1CCCCC1 | 112 nM | 73% | – | – | – |
| c1cncc(-c2ncnc3c2cnn3CCN2CCCCC2)c1 | 926 nM | – | – | – | – |
| CC(C)(C)C(=O)Nc1ncnc2c1cnn2CCN1CCCCC1 | – | – | Stable | Stable | – |
| FC1(F)CCN(c2ncnc3c2cnn3CCN2CCCCC2)CC1 | 108 nM | 67% | – | – | – |
| CNC1CCN(c2ncnc3c2cnn3CCN2CCCCC2)C1 (stereo not given) | 25800 nM | – | – | – | – |

| SMILES | Ki [1] | inhibition [2] | Stability [3] | Stability [4] | further results |
| --- | --- | --- | --- | --- | --- |
| COc1ncccc1-c1ncnc2c1cnn2CCN1CCCCC1 | 112 nM | – | – | – | – |
| c1nc(-c2cn[nH]c2)c2cnn(CCN3CCCCC3)c2n1 | 802 nM | – | – | – | – |
| c1nc(-c2cnsc2)c2cnn(CCN3CCCCC3)c2n1 | 475 nM | 40% | – | – | – |
| Cn1nc(C(F)(F)F)cc1-c1ncnc2c1cnn2CCN1CCCCC1 | 137 nM | – | – | – | – |
| c1ccc2c(-c3ncnc4c3cnn4CCN3CCCCC3)cncc2c1 | 666 nM | – | – | – | – |
| CC1(C)CCN(c2ncnc3c2cnn3CCN2CCCCC2)C1 | 165 nM | 58% | – | – | – |
| Cn1nccc1-c1ncnc2c1cnn2CCN1CCCCC1 | – | – | Stable | Stable | solubility thermodynamic [5]: 2400 µg/mL (≈ 7.71 mM); Activity [6]: 43%; inhibition at 1 µM [7]: < 50%; inhibition at 1 µM [8]: < 50%; Activity [9]: Active; Ki [10]: > 1000 nM; Activity [11]: Active; Activity [12]: Non-Toxic; Activity [13]: 46%; microsomal CLint at 1 µM [14]: 2.4 µL/min/mg; solubility thermodynamic [15]: 1500 µg/mL (≈ 4.82 mM); Activity [16]: Non-Toxic; inhibition at 1 µM [17]: < 50%; Activity [18]: 67%; Activity [19]: Non-Toxic; inhibition at 1 µM [20]: < 50%; inhibition at 1 µM [21]: < 50%; Activity [22]: 54%; Papp [23]: 40.7 ×10⁻⁶ cm/s |
| Clc1ccc(-c2ncnc3c2cnn3CCN2CCCCC2)cc1 | 43 nM | 74% | Stable | Stable | – |
| COc1ccc(-c2ncnc3c2cnn3CCN2CCCCC2)cc1 | 531 nM | 58% | – | – | – |
| c1nc(N2CCCCC2)c2cnn(CCN3CCCCC3)c2n1 | 200 nM | 67% | – | – | – |
| Fc1ccc(-c2ncnc3c2cnn3CCN2CCCCC2)cc1C(F)(F)F | 57 nM | 87% | Stable | Stable | – |
| Cc1ncccc1-c1ncnc2c1cnn2CCN1CCCCC1 | 732 nM | – | – | – | – |
| c1coc(-c2ncnc3c2cnn3CCN2CCCCC2)n1 | 23800 nM | – | – | – | – |
| Cc1ccc(C)c(-c2ncnc3c2cnn3CCN2CCCCC2)c1 | 63 nM | 89% | Stable | Stable | – |
| c1ccc2c(c1)ncn2-c1ncnc2c1cnn2CCN1CCCCC1 | 112 nM | 66% | – | – | – |
| Cc1cccc(-c2ncnc3c2cnn3CCN2CCCCC2)n1 | 709 nM | – | – | – | – |
| Cc1ccc(C)n1-c1ncnc2c1cnn2CCN1CCCCC1 | 740 nM | – | – | – | – |
| FC(F)(F)c1ccccc1-c1ncnc2c1cnn2CCN1CCCCC1 | 125 nM | 86% | – | – | – |
| CC(C)n1cc(-c2ncnc3c2cnn3CCN2CCCCC2)cn1 | 2910 nM | – | – | – | – |
| N#Cc1ccc(-c2ncnc3c2cnn3CCN2CCCCC2)cc1 | 558 nM | 47% | – | – | – |
| Cc1ccccc1-c1ncnc2c1cnn2CCN1CCCCC1 | 74 nM | 83% | Stable | Stable | – |
| c1ccc(-c2ncnc3c2cnn3CCN2CCCCC2)nc1 | 634 nM | – | – | – | – |
| Cc1ccncc1-c1ncnc2c1cnn2CCN1CCCCC1 | 707 nM | – | – | – | – |
| c1cc(-c2ncnc3c2cnn3CCN2CCCCC2)ccn1 | 1720 nM | – | – | – | – |
| Cc1cc(OCCN2CCOCC2)nn1-c1ccc2ccccc2c1 | – | – | Stable | Stable | Activity [6]: 48%; Activity [9]: Active; Activity [11]: Active; Activity [13]: 62%; Activity [18]: 50%; Activity [22]: 66% |
